We go through one compound from ChEMBL document CHEMBL3853270, “Influence of Birch Bark Triterpenes on Keratinocytes and Fibroblasts from Diabetic and Nondiabetic Donors” (2016).

Calls of active or inactive are those of the source. No cut-off for these calls is given here.

What all share (format): functional
For experiment [1], the system named is Keratinocyte. As to the kind of experiment: Effect on ECM related gene expression in non-diabetic adult human primary keratinocytes assessed as FBN1 mRNA levels at 9.81 uM after 6 hrs by qPCR analysis. In a few lines: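 Primary keratinocytes from nondiabetic young and adult and diabetic adult donors; 400 000 cells per sample, 6 h exposure at 1.96 or 9.81 μM. RNA extracted and read on a high-throughput qPCR chip. Results are fold change versus 0.1% DMSO solvent control from 5−7 independent experiments over two donors per group, SD, one-way ANOVA with Bonferroni post-test.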

Experiment [2] can be described thus: Effect on wound healing activity in non-diabetic adult human primary fibroblasts assessed as upregulation of soluble ICAM1 protein levels at 1.96 uM after 24 hrs by bead-based suspension array analysis. Conditions: Fibroblast.
For experiment [3], the system named is Fibroblast. As to the kind of experiment: Effect on antioxidant related gene expression in non-diabetic young human primary fibroblasts assessed as NFE2L2 mRNA levels at 1.96 uM after 6 hrs by qPCR analysis. On the technique in general: In qPCR the cycle at which signal appears reflects the starting amount.
Experiment [4] has as its system Fibroblast. Nature of the experiment: Effect on adhesion molecules related gene expression in non-diabetic adult human primary fibroblasts assessed as ICAM1 mRNA levels at 1.96 uM after 6 hrs by qPCR analysis. In a few lines: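 Dermal fibroblasts from nondiabetic adult and diabetic adult donors, exposed for 6 h at 1.96 or 9.81 μM. ICAM-1 and VCAM-1 mRNA measured by standard qRT-PCR, n = 3. Fold change versus 0.1% DMSO control, SD, one-way ANOVA with Bonferroni post-test.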

Experiment [5] deals with Fibroblast. Nature of the experiment: Effect on chemokines related gene expression in diabetic adult human primary fibroblasts assessed as WDR26 mRNA levels at 1.96 uM after 6 hrs by qPCR analysis.
For experiment [6], the system named is Fibroblast. As to the kind of experiment: Effect on antiinflammatory related gene expression in diabetic adult human primary fibroblasts assessed as SOCS3 mRNA levels at 1.96 uM after 6 hrs by qPCR analysis. The essentials: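 Primary dermal fibroblasts from one nondiabetic young, one nondiabetic adult and one diabetic adult donor; 320 000 cells per sample, 6 h at 1.96 or 9.81 μM. RNA measured on a high-throughput qPCR chip. Fold change versus 0.1% DMSO control, four independent experiments, SD, one-way ANOVA with Bonferroni post-test.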

Experiment [7] has as its system Keratinocyte. As to the kind of experiment: Effect on pro-inflammatory related gene expression in diabetic adult human primary keratinocytes assessed as PTGS2 mRNA levels at 1.96 uM after 6 hrs by qPCR analysis.
The test system of experiment [8] is Fibroblast. As to the kind of experiment: Effect on growth factor related gene expression in non-diabetic young human primary fibroblasts assessed as VEGFA mRNA levels at 9.81 uM after 6 hrs by qPCR analysis. The essentials: (§1)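 Primary human dermal fibroblasts (young or adult nondiabetic, adult diabetic donor) were treated for 6 h against a 0.1% DMSO solvent control. RNA from 320 000 cells per sample was measured by Fluidigm Biomark high-throughput qPCR. Values are fold change relative to solvent control, from four independent experiments, with SD. One-way ANOVA with Bonferroni post-test was applied.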

The test system of experiment [9] is Keratinocyte. Nature of the experiment: Effect on cellular connection related gene expression in non-diabetic adult human primary keratinocytes assessed as CLDN4 mRNA levels at 9.81 uM after 6 hrs by qPCR analysis.
For experiment [10], the system named is Fibroblast. As to the kind of experiment: Effect on growth factor related gene expression in diabetic adult human primary fibroblasts assessed as VEGFA mRNA levels at 1.96 uM after 6 hrs by qPCR analysis. In a few lines: as §1
The test system of experiment [11] is Fibroblast. As to the kind of experiment: Effect on pro-inflammatory related gene expression in non-diabetic adult human primary fibroblasts assessed as IL1R1 mRNA levels at 9.81 uM after 6 hrs by qPCR analysis.
The test system of experiment [12] is Fibroblast. Nature of the experiment: Effect on growth factor related gene expression in diabetic adult human primary fibroblasts assessed as GDF15 mRNA levels at 1.96 uM after 6 hrs by qPCR analysis. In a few lines: as §1

With `C=C(C)[C@@H]1CC[C@]2(CO)CC[C@]3(C)[C@H](CC[C@@H]4[C@@]5(C)CC[C@H](O)C(C)(C)[C@@H]5CC[C@]43C)[C@@H]12` [BETULIN], the “fold change (FC)” value in the experiment with Keratinocyte [1] turned out to be 0.7; in the experiment on Fibroblast [3] it was 1.2; in the experiment on Fibroblast [4], 144; with Fibroblast [5] it was 1.2; in the experiment with Fibroblast [6] it was 2; in the experiment with Keratinocyte [7] it was 1.3. Further, the “fold change (FC)” value is recorded as 2 in the experiment on Fibroblast [8]; 1.5 with Keratinocyte [9]; 2.4 in the experiment with Fibroblast [10]; 4.9 in the experiment on Fibroblast [11]; 2.4 in the experiment on Fibroblast [12]. In addition, the outcome in experiment [2] was Active.
